# Screening results: PubChem BioAssay, several laboratories
# MPTP inh – permeability transition pore inhibition; isolated mouse mitochondria, Ca2+ swelling absorbance, 30 min; inhibition, % at 10 µM; hit rate 1.4% among 360,000;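 active means inhibition of 50% or more, scaled per plate between neutral and stimulator controls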;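 further: 0% = DMSO wells given calcium and 100% = 1 mM EGTA wells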
# MT1-MMP act inh – inhibitors of human MT1-MMP activation; P50281; HT1080 RFP-PRO-GFP cells, GFP/RFP ratio fluorescence, overnight; percent of plate control window, DMSO zero; GFP/RFP ratio change, % at 20 µM; hit rate 0.061% among 360,000; AID 651647;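 active means GFP/RFP ratio change of at least 30% with cell ATP level not reduced by more than half and red fluorescence within 50% of control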
#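 Assay system – RFP-PRO-GFP reporter HT1080 cells · Compound dosing – single dose of 20 µM compound, 1% DMSO final · Incubation – overnight compound exposure at 37 °C · Measure – GFP/RFP fluorescence ratio · Benchmarks – DMSO wells and RFP-L50D-GFP cells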
# ADAM10 inh – inhibits human ADAM10; inhibition, % at 7 µM; recombinant ADAM10, EDANS/DABCYL FRET peptide cleavage, 3 h; O14672; hit rate 0.62% among 370,000;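 active means inhibition above a per-campaign cutoff equal to the mean of compounds falling between control-based bounds plus 3 SD, cut at about 20% in these data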;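 further: 0% = DMSO wells while the 100% control is not disclosed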
# Target sequence (O14672 214-748 limits assumed): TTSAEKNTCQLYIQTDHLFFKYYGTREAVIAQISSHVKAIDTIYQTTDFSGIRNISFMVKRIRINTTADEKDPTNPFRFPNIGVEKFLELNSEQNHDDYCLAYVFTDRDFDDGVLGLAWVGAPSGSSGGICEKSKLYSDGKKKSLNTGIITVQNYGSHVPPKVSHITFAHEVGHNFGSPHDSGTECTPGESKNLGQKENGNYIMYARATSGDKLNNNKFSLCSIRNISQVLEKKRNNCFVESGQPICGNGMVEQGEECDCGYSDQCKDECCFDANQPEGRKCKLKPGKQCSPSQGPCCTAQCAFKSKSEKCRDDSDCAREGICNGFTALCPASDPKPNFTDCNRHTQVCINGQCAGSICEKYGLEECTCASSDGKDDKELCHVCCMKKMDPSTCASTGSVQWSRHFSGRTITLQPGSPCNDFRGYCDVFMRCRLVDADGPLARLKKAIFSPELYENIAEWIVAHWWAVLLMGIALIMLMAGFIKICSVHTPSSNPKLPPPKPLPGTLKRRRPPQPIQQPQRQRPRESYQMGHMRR
# SKN-1 block – C. elegans SKN-1 inhibition; hit rate 0.49% among 360,000; inhibition, % at 21.8 µM; C. elegans VP596 Pgst-4::GFP/RFP ratio, acrylamide-induced, 24 h;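 active means interference check ratio from 0.5 to 1.5 plus GFP to RFP signal ratio inhibition reaching or exceeding a fixed threshold, cut at about 30% in these data, passing the limit was not always enough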
# ADAM17 inh – ADAM17 inhibition, QFRET primary screen. P78536. recombinant ADAM17, EDANS/DABCYL FRET peptide cleavage. inhibition, % at 6.95 µM. hit rate 0.83% among 370,000;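 active means inhibition above the mean of compounds lying between control limits plus 3 SD, set per campaign, cut at about 8.5% in these data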;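 further: 0% = DMSO-only wells as the low control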
# NR3A LBD binder – modulates the human NR3A ligand-binding domain. NR3A LBD differential scanning fluorimetry, Tm shift; 0% = protein alone, 100% = glycine-bound protein. hit rate 2.5% among 340,000. Tm shift relative to glycine control, % at 25 µM. AID 1259313;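 active means melting temperature shift of at least 10% of the positive control shift, at one fixed dose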
# * hit, by the source's call; i = inactive; / = no result given. Sampled rows, rich in hits. Any-hit rate of the full collection: about 4.7%.
SMILES,MPTP inh,MT1-MMP act inh,ADAM10 inh,SKN-1 block,ADAM17 inh,NR3A LBD binder
CS(=O)(=O)N1CCN(c2ccccc2NC(=O)Nc2cccc(Cl)c2)CC1,5,-1,-1,-2,1,12*
Cc1ccc(Cc2nc(-c3cccnc3)no2)cc1,1,0,5,-18,0,0
Cc1[nH]c2ccccc2c1C(=O)CSC(=S)N1CCOCC1,3,-3,-5,-2,-1,14*
O=C(NCc1ccc2c(c1)OCO2)C(=O)NCC1OCCCN1S(=O)(=O)c1cc(F)ccc1F (stereo not drawn),0,-1,1,-18,1,13*
CN(c1ccc(OCC(=O)OCc2nnc(-c3ccccc3)o2)cc1)S(=O)(=O)c1ccc(Cl)cc1,-4,-3,5,-15,7,0
Nc1nc(SCC(=O)Nc2ccc(C(F)(F)F)cc2)[nH]c(=O)c1NC(=O)c1ccc(F)c(F)c1,2,4,2,-2,-3,28*
Cc1ccccc1CN(C)CC(=O)Nc1ccccc1Oc1ccccc1,0,0,-7,9,1,14*
COc1ccccc1Nc1nc(-c2ccc3c(c2)NC(=O)CO3)cs1,6,5,7,-9,1,32*
Brc1ccc(CSc2nnc(-c3cccnc3)o2)cc1,2,-2,-3,43*,-1,-24
Cc1ccc(O)c(NC(=O)c2cc(-c3ccc(F)cc3)on2)c1,-1,10,-2,0,-1,217*
Cc1cc(C)c(OCC(=O)OCCNC(=O)c2cccnc2)c(C)c1,1,1,1,6,-2,2
COc1cccc(/C=N/NC(=O)c2ccc(-c3ccccc3)cc2)c1O,6,8,1,12,0,26*
O=C1/C(=C\c2cccc([N+](=O)[O-])c2O)SC(=S)N1Cc1ccccc1,26,91,-6,15,-4,1
Cc1ccc(S(=O)(=O)NC2=C(N3CCN(c4ccccc4F)CC3)C(=O)c3ccccc3C2=O)cc1,5,9,-4,8,-7,-22
O=C(Nc1cc(C(F)(F)F)ccc1N1CCOCC1)c1cccnc1Cl,0,2,0,-6,1,4
c1ccc2sc(-c3ccncc3)nc2c1,-1,2,-9,39*,-5,-2
Cc1ccccc1C(=O)NC(=S)Nc1ccc(S(=O)(=O)N(C)c2ccccc2)cc1,1,6,-3,-5,-2,0
Cc1nc2ccccn2c1-c1csc(Nc2cccc(O)c2)n1,18,-3,-17,13,-8,2
CC(C)(C)C(=O)Nc1ccc(C(=O)N/N=C/c2ccccc2OC(=O)c2ccccc2)cc1,1,3,5,-3,2,-1
CC(=O)c1sc(NC(=O)c2cccnc2Cl)nc1C,0,-1,-5,4,-3,-1
O=C(NCCCN1CCOCC1)c1ccc(S(=O)(=O)N2CCOCC2)cc1,0,-1,-27,-2,-13,-1
Cc1ccc(S(=O)(=O)N2CCN(C(=O)CSc3nnc(-c4ccco4)o3)CC2)cc1,1,-1,-4,-20,-5,-1
O=C1N=c2ccccc2=C1c1sc(=S)n(-c2ccc(O)cc2)c1O,25,14,5,3,-3,29*
O=S(=O)(Cc1cc(-c2ccccc2)no1)c1ccccc1,-1,-7,-1,13,2,0
CCC(=O)Nc1sc(C(=O)Nc2ccccc2OC)c(C)c1C(=O)OC,2,0,6,3,-1,-1
SMILES,MPTP inh,MT1-MMP act inh,ADAM10 inh,SKN-1 block,ADAM17 inh,NR3A LBD binder
Cc1ccccc1-c1nnc(SCc2ccc(F)cc2)o1,2,-3,6,-5,1,13*
Cc1c(Cl)cccc1N(Cc1ccc(C(=O)O)cc1)S(=O)(=O)c1ccccc1,-1,-8,-8,0,-1,13*
N#CCOC(=O)[C@H](Cc1c[nH]c2ccccc12)NS(=O)(=O)c1ccc(Cl)cc1,1,0,1,10,-3,29*
CC(=O)Nc1sc(N/N=C/c2ccccc2)nc1-c1ccc(C)cc1,1,2,1,8,-2,11*
Nc1ccccc1SCC(=O)Nc1nc(-c2ccccc2)cs1,0,-1,-6,7,-4,11*
O=C(NCc1ccccc1F)c1ccc(S(=O)(=O)Nc2cccc(C(F)(F)F)c2)cc1,7,-4,10,8,4,27*
